In ChEMBL document CHEMBL3862037 (J Med Chem, 2016):

What was measured:
[1] = Induction of locomotor activity in C57BL/6J mouse assessed as increase in traveled distance every 10 mins at 3 and 10 mg/kg, ip; assay type: organism-based; settings: in vivo
[2] = biological target: T1, D(2) dopamine receptor (Homo sapiens, UniProt P14416); assay: Antagonist activity at DRD2 (unknown origin) expressed in HEK293T cells transfected with Galphai1-RLuc8 and gamma2-GFP10 assessed as inhibition of quinpirole-induced Gi1 activation pre-incubated with quinpirole for 10 mins before compound incubation for 10 mins by BRET assay; assay type: cell-based, HEK-293T
T1 sequence (P14416 whole entry, the tested form may be a part): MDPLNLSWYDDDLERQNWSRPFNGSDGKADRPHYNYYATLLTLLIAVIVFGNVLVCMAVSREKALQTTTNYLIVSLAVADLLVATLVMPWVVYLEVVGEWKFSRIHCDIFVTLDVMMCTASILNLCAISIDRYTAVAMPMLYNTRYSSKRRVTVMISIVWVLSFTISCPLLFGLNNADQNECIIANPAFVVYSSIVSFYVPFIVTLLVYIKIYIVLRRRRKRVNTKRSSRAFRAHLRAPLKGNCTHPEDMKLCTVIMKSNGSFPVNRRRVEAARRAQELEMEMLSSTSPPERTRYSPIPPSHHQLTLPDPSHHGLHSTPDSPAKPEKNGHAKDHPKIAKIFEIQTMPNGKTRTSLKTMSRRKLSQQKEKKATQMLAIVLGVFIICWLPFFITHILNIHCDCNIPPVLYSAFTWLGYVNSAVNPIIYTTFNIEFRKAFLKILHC
Method in brief: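 HEK-293T cells co-transfected with Flag-tagged D2 receptor, RLuc8-fused Gαi1, GFP10-fused Gγ and untagged Gβ, using constant total plasmid DNA at various partner ratios. Cells preincubated 10 min with 1 µM quinpirole, then 10 min with test compound. Read-out: BRET as fluorescence at 535 nm after 5 µM coelenterazine 400a.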

[3] = biological target: T2, D(4) dopamine receptor (Homo sapiens, UniProt P21917); assay: Displacement of [3H]N-methylspiperone from human D4R expressed in HEK293 cell membranes incubated for 1 hr by radioligand binding assay
T2 sequence (P21917 whole entry): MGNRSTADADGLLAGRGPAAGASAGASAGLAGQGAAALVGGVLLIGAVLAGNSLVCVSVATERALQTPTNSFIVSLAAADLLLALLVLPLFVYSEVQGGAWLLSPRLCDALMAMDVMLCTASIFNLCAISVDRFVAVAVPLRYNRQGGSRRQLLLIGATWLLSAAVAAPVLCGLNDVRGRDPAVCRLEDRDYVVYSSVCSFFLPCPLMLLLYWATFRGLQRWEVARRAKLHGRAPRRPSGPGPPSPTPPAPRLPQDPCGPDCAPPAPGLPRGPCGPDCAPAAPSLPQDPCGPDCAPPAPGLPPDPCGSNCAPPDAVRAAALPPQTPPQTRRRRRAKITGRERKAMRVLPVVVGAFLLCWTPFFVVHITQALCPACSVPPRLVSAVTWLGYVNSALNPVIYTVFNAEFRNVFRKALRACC
Method in brief: (§1)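 Membranes from HEK293 cells stably expressing human D2R (20 µg protein) or D4R (30 µg protein). Buffer: EBSS with 0.2 mM sodium metabisulfite and 0.4 nM [3H]N-methylspiperone. Test compound at 11 half-log dilutions (100 µM–100 pM or 10 µM–10 pM) in 30% DMSO vehicle. Incubated 1 h at room temperature; nonspecific binding with 10 µM butaclamol.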

[4] = biological target: T3, Sodium-dependent dopamine transporter (Homo sapiens, UniProt Q01959); assay: Displacement of [3H]WIN35,428 from wild type human DAT expressed in COS7 cell membranes incubated for >90 mins by radioligand binding assay; design: species or system COS-7
T3 sequence (Q01959 whole entry): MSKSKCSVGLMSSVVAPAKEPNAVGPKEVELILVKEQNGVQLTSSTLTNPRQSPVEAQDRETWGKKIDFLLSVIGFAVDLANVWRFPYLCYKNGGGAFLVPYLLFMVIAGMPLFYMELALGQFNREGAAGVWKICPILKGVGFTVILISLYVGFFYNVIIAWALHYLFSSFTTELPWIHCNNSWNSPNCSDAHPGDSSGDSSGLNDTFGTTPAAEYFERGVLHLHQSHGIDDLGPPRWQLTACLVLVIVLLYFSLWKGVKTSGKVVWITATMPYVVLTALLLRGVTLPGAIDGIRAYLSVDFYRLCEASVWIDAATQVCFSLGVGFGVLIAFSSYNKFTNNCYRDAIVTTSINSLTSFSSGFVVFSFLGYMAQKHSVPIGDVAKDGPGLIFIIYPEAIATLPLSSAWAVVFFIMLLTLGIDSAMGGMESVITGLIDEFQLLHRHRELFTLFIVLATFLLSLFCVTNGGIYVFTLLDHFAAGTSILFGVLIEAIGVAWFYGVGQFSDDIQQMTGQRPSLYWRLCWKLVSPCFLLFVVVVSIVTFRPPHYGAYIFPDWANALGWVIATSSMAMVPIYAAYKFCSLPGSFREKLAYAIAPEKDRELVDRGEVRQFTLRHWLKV

[5] = biological target: T3, Sodium-dependent dopamine transporter; assay: Inhibition of DAT (unknown origin) expressed in COS7 cells assessed as reduction in [3H]DA uptake incubated for 5 mins by beta-scintillation counting method; assay type: cell-based, COS-7
[6] = Stability in mouse liver microsomes assessed as compound remaining at 10 uM in absence of NADPH regenerating system measured after 60 mins by LC/MS/MS method; assay type: ADME, microsome; settings: read-out: Stability
[7] = Stability in mouse liver microsomes assessed as compound remaining at 10 uM in presence of NADPH regenerating system measured up to 70 mins by LC/MS/MS method; assay type: ADME; settings: read-out: Stability
[8] = biological target: T1, D(2) dopamine receptor; assay: Displacement of [3H]N-methylspiperone from human D2R expressed in HEK293 cell membranes incubated for 1 hr by radioligand binding assay; method in brief: as §1
[9] = biological target: D(3) dopamine receptor (Homo sapiens, UniProt P35462); assay: Displacement of [3H]N-methylspiperone from human D3R expressed in HEK293 cell membranes incubated for 1 hr by radioligand binding assay
Sequence of D(3) dopamine receptor (P35462 whole entry): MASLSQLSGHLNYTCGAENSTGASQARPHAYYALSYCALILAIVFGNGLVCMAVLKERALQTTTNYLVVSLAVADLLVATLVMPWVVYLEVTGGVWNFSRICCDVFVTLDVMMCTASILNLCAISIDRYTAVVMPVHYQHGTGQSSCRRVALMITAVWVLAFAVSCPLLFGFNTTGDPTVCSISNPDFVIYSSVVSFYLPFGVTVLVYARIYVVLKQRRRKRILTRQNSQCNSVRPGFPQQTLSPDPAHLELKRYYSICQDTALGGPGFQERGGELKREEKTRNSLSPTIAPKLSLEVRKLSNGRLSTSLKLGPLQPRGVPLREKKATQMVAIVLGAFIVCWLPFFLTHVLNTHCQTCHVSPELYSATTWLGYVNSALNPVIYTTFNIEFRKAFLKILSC

[10] = Stability in mouse liver microsomes assessed as half life at 10 uM in presence of NADPH regenerating system by LC/MS/MS method; assay type: ADME; settings: for half-life at 10 µM: liver microsomes
Method in brief: (§2)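 Mouse liver microsomes (0.5 mg/mL) in 100 mM potassium phosphate pH 7.4 with NADPH regenerating system. Compound at 10 µM final; testosterone as positive control. Parent compound loss followed over time by LC/MS/MS on a C18 column with formic acid/acetonitrile gradient.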

[11] = Displacement of [3H]WIN35,428 from human DAT Y156F mutant expressed in COS7 cell membranes incubated for >90 mins by radioligand binding assay; settings: cos-7
[12] = Induction of locomotor activity in C57BL/6J mouse assessed as increase in traveled distance every 10 mins at 10 to 30 mg/kg, ip; assay type: organism-based; settings: in vivo
[13] = Stability in mouse liver microsomes assessed as compound remaining at 10 uM in presence of NADPH regenerating system measured at 60 mins by LC/MS/MS method; assay type: ADME; settings: read-out: Stability; method in brief: as §2
[14] = Induction of locomotor activity in C57BL/6J mouse assessed as increase in traveled distance every 10 mins at 10 mg/kg, ip; assay type: organism-based; settings: in vivo

SMILES	Activity [1]	IC50 [2] [µM]	Ki [3] [µM]	Ki [4] [µM]	Ki [5] [µM]	remaining at 1 h, 10 µM [6] [%]	remaining at 70 min, 10 µM [7] [%]	Ki [8] [µM]	Ki [9] [µM]	half-life at 10 µM [10] [h]	Ki [11] [µM]	t1/2 ([10]; microsomes, 10 µM) [h]	Activity [12]	remaining at 1 h, 10 µM [13] [%]	Activity [14]
COC(=O)[C@H]1[C@@H](OC(=O)c2ccccc2)C[C@@H]2CC[C@H]1N2C [COCAINE]	Dose-dependent effect														
CC(O)CN1CCN(CCSC(c2ccc(F)cc2)c2ccc(F)cc2)CC1 (configuration not stated)		> 10	6.3	0.101	0.2	> 95	50	0.693	0.424	1	0.267				
CC(O)CN1CCN(CC[S+]([O-])C(c2ccc(F)cc2)c2ccc(F)cc2)CC1 (configuration not stated)		> 10	3.82	1.2		> 95	50	0.298	0.48	1	9.17				
[O-][S+](CCN1CCN(CC(O)Cc2ccccc2)CC1)C(c1ccc(F)cc1)c1ccc(F)cc1 (configuration not stated)		> 10	1.75	0.0065	0.012	> 95		0.0786	0.652		0.097	0.217	Dose-dependent effect	4	Non-Toxic
